# Laboratory results published in ChEMBL document CHEMBL1126811, “Fluorinated and iodinated dopamine agents: D2 imaging agents for PET and SPECT” (J Med Chem, 1993).
# What was measured:
# Rattus norvegicus [1] = assay: Biodistribution of radioligand [125I]FIDA1 in brain of rat after 30 minutes after an intravenous injection is given (average of 2 rats); type: ADME, organism-based; details: in vivo, 0.5 h
# Rattus norvegicus [2] = assay: Uptake of radioligand [125I]FIDA1 by hippo-campus in rat after 30 minutes after an intravenous injection is given (average of 2 rats); type: ADME, organism-based; details: in vivo, 0.5 h
# In short: (§1)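 Male Sprague–Dawley rats (225–300 g) under ether anesthesia received radioiodinated tracer (8–10 μCi in 0.2 mL saline) into the femoral vein. They were killed by cardiac excision at set times. Cortex, striatum, hippocampus and cerebellum were dissected, weighed and gamma-counted. Results are % dose/gram against diluted injected dose.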
# Rattus norvegicus [3] = assay: Uptake of radioligand [125I]FIDA1 by hippo-campus in rat after 120 minutes after an intravenous injection is given (average of 3 rats); type: ADME, organism-based; details: in vivo, 2 h; in short: as §1
# Rattus norvegicus [4] = assay: Biodistribution of radioligand [125I]FIDA1 in muscle of rat after 30 minutes after an intravenous injection is given (average of 2 rats); type: ADME, organism-based, Muscle tissue; details: in vivo, 0.5 h
# Rattus norvegicus [5] = assay: Biodistribution of radioligand [125I]FIDA1 in muscle of rat after 120 minutes after an intravenous injection is given (average of 2 rats); type: ADME, organism-based, Muscle tissue; details: in vivo, 2 h
# Rattus norvegicus [6] = assay: Biodistribution of radioligand [125I]FIDA1 in spleen of rat after 30 minutes after an intravenous injection is given (average of 2 rats); type: ADME, organism-based; details: in vivo, 0.5 h
# Rattus norvegicus [7] = assay: Biodistribution of radioligand [125I]FIDA1 in heart of rat after 30 minutes after an intravenous injection is given (average of 2 rats); type: ADME, organism-based; details: in vivo, 0.5 h
# Rattus norvegicus [8] = assay: Uptake of radioligand [125I]-FIDA1 by cerebellum in rat after 30 minutes after an intravenous injection is given (average of 2 rats); type: ADME, organism-based; details: in vivo, 0.5 h; in short: as §1
# Rattus norvegicus [9] = assay: Uptake of radioligand [125I]-FIDA1 by hippo-campus in rat after 60 minutes after an intravenous injection is given (average of 3 rats); type: ADME, organism-based; details: in vivo, 1 h; in short: as §1
# Rattus norvegicus [10] = assay: Biodistribution of radioligand [125I]FIDA1 in liver of rat after 30 minutes after an intravenous injection is given (average of 2 rats); type: ADME, organism-based; details: in vivo, 0.5 h
# Rattus norvegicus [11] = assay: Biodistribution of radioligand [125I]FIDA1 in lung of rat after 30 minutes after an intravenous injection is given (average of 2 rats); type: ADME, organism-based; details: in vivo, 0.5 h
# Rattus norvegicus [12] = assay: Uptake of radioligand [125I]FIDA1 by hippo-campus in rat after 2 minutes after an intravenous injection is given (average of 3 rats); type: ADME, organism-based; details: in vivo; in short: as §1
# Rattus norvegicus [13] = assay: Uptake of radioligand [125I]FIDA1 by cortex in rat after 30 minutes after an intravenous injection is given (average of 2 rats); type: ADME, organism-based; details: in vivo, 0.5 h; in short: as §1
# Rattus norvegicus [14] = species on record: Rattus norvegicus; assay: Dissociation constant was determined; type: ADME, organism-based
# In short: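 Rat striatal membrane homogenate (40–60 μg protein) incubated with 125I-labeled ligand ± competitors in 0.2 mL assay buffer, 15 min at 37 °C with stirring. Filtered on protamine-pretreated (0.2%) GF/B filters, washed with cold 50 mM Tris-HCl pH 7.4, gamma-counted. Nonspecific binding defined with 10 μM (+)-butaclamol. Scatchard and competition data fitted by iterative nonlinear least squares.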
# Rattus norvegicus [15] = assay: Biodistribution of radioligand [125I]FIDA1 in skin of rat after 30 minutes after an intravenous injection is given (average of 2 rats); type: ADME, organism-based, Zone of skin; details: in vivo, 0.5 h
# Rattus norvegicus [16] = assay: Uptake of radioligand [125I]FIDA1 by striatum in rat after 30 minutes after an intravenous injection is given (average of 2 rats); type: ADME, organism-based; details: in vivo, 0.5 h; in short: as §1
# Rattus norvegicus [17] = assay: Uptake of radioligand [125I]FIDA1 by striatum in rat after 2 minutes after an intravenous injection is given (average of 3 rats); type: ADME, organism-based; details: in vivo; in short: as §1
# Rattus norvegicus [18] = assay: Biodistribution of radioligand [125I]FIDA1 in thyroid of rat after 30 minutes after an intravenous injection is given (average of 2 rats); type: ADME, organism-based, Thyroid gland; details: in vivo, 0.5 h
# Rattus norvegicus [19] = assay: Biodistribution of radioligand [125I]FIDA1 in thyroid of rat after 30 minutes after an intravenous injection is given (average of 3 rats); type: ADME, organism-based, Thyroid gland; details: in vivo, 0.5 h
# In short: (§2)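 Male Sprague–Dawley rats (225–300 g) were given 0.2 mL saline containing the radioiodinated ligand (8–10 μCi) into the femoral vein under ether anesthesia. They were killed at set times by cardiac excision. Organs were weighed and γ-counted against diluted aliquots of the injected dose and expressed as % dose/organ. Blood and muscle were taken as 7% and 40% of body weight. Three rats were used per point.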
# Rattus norvegicus [20] = assay: Biodistribution of radioligand [125I]FIDA1 in lung of rat after 30 minutes after an intravenous injection is given (average of 3 rats); type: ADME, organism-based; details: in vivo, 0.5 h; in short: as §2
# Rattus norvegicus [21] = assay: Biodistribution of radioligand [125I]FIDA1 in heart of rat after 30 minutes after an intravenous injection is given (average of 3 rats); type: ADME, organism-based; details: in vivo, 0.5 h; in short: as §2
# Rattus norvegicus [22] = assay: Uptake of radioligand [125I]FIDA1 by striatum in rat after 30 minutes after an intravenous injection is given (average of 3 rats); type: ADME, organism-based; details: in vivo, 0.5 h; in short: as §1
# Rattus norvegicus [23] = assay: Biodistribution of radioligand [125I]FIDA1 in liver of rat after 30 minutes after an intravenous injection is given (average of 3 rats); type: ADME, organism-based; details: in vivo, 0.5 h; in short: as §2
# Rattus norvegicus [24] = assay: Biodistribution of radioligand [125I]FIDA1 in muscle of rat after 120 minutes after an intravenous injection is given (average of 3 rats); type: ADME, organism-based, Muscle tissue; details: in vivo, 2 h; in short: as §2
# Rattus norvegicus [25] = assay: Biodistribution of radioligand [125I]FIDA1 in spleen of rat after 30 minutes after an intravenous injection is given (average of 3 rats); type: ADME, organism-based; details: in vivo, 0.5 h; in short: as §2
# Rattus norvegicus [26] = assay: Biodistribution of radioligand [125I]FIDA1 in skin of rat after 30 minutes after an intravenous injection is given (average of 3 rats); type: ADME, organism-based, Zone of skin; details: in vivo, 0.5 h; in short: as §2
# Rattus norvegicus [27] = assay: Biodistribution of radioligand [125I]FIDA1 in blood of rat after 120 minutes after an intravenous injection is given (average of 3 rats); type: ADME, organism-based; details: in vivo, 2 h; in short: as §2
# Rattus norvegicus [28] = assay: Uptake of radioligand [125I]FIDA1 by hippocampus in rat after 60 minutes after an intravenous injection is given (average of 3 rats); type: ADME, organism-based; details: in vivo, 1 h; in short: as §1
# Rattus norvegicus [29] = assay: Uptake of radioligand [125I]FIDA1 by cerebellum in rat after 30 minutes after an intravenous injection is given (average of 3 rats); type: ADME, organism-based; details: in vivo, 0.5 h; in short: as §1
# Rattus norvegicus [30] = assay: Uptake of radioligand [125I]FIDA1 by hippocampus in rat after 2 minutes after an intravenous injection is given (average of 3 rats); type: ADME, organism-based; details: in vivo; in short: as §1
# Rattus norvegicus [31] = assay: Uptake of radioligand [125I]-FIDA1 by cortex in rat after 30 minutes after an intravenous injection is given (average of 3 rats); type: ADME, organism-based; details: in vivo, 0.5 h; in short: as §1
# Rattus norvegicus [32] = assay: Biodistribution of radioligand [125I]FIDA1 in brain of rat after 30 minutes after an intravenous injection is given (average of 3 rats); type: ADME, organism-based; details: in vivo, 0.5 h; in short: as §2
# Rattus norvegicus [33] = assay: Biodistribution of radioligand [125I]FIDA1 in muscle of rat after 30 minutes after an intravenous injection is given (average of 3 rats); type: ADME, organism-based, Muscle tissue; details: in vivo, 0.5 h; in short: as §2
# Rattus norvegicus [34] = assay: Uptake of radioligand [125I]-FIDA1 by hippocampus in rat after 30 minutes after an intravenous injection is given (average of 3 rats); type: ADME, organism-based; details: in vivo, 0.5 h; in short: as §1
# Rattus norvegicus [35] = assay: Uptake of radioligand [125I]FIDA1 by hippocampus in rat after 120 minutes after an intravenous injection is given (average of 3 rats); type: ADME, organism-based; details: in vivo, 2 h; in short: as §1
compound,measurement,setting,value
COc1cc(I)cc(C(=O)NC[C@@H]2CCCN2Cc2ccc(F)cc2)c1OC,Dose/organ,Rattus norvegicus [1],0.21%
same,Dose/g,Rattus norvegicus [2],0.14%
same,Dose/g,Rattus norvegicus [3],0.01%
same,Dose/organ,Rattus norvegicus [4],10.87%
same,Dose/organ,Rattus norvegicus [5],2.04%
same,Dose/organ,Rattus norvegicus [6],0.43%
same,Dose/organ,Rattus norvegicus [7],0.16%
same,Dose/g,Rattus norvegicus [8],0.09%
same,Dose/g,Rattus norvegicus [9],0.05%
same,Dose/organ,Rattus norvegicus [10],12.69%
same,Dose/organ,Rattus norvegicus [11],1.06%
same,Dose/g,Rattus norvegicus [12],0.47%
same,Dose/g,Rattus norvegicus [13],0.14%
same,Kd,Rattus norvegicus [14],0.02 nM
same,Dose/organ,Rattus norvegicus [15],7.04%
same,Dose/g,Rattus norvegicus [16],0.4%
same,Dose/g,Rattus norvegicus [17],0.59%
same,Dose/organ,Rattus norvegicus [18],0.04%
CCN1CCC[C@H]1CNC(=O)c1cc(I)cc(OC)c1OCCF,Dose/organ,Rattus norvegicus [19],0.03%
same,Dose/organ,Rattus norvegicus [20],0.66%
same,Dose/organ,Rattus norvegicus [21],0.14%
same,Dose/g,Rattus norvegicus [22],0.24%
same,Dose/organ,Rattus norvegicus [23],22.4%
same,Dose/organ,Rattus norvegicus [24],0.76%
same,Dose/organ,Rattus norvegicus [25],0.31%
same,Dose/organ,Rattus norvegicus [26],4.97%
same,Dose/organ,Rattus norvegicus [27],0.51%
same,Dose/g,Rattus norvegicus [28],0.007%
same,Dose/g,Rattus norvegicus [29],0.03%
same,Dose/g,Rattus norvegicus [30],0.25%
same,Kd,Rattus norvegicus [14],0.13 nM
same,Dose/g,Rattus norvegicus [31],0.05%
same,Dose/organ,Rattus norvegicus [32],0.11%
same,Dose/organ,Rattus norvegicus [33],8.24%
same,Dose/g,Rattus norvegicus [34],0.05%
same,Dose/g,Rattus norvegicus [17],0.3%
same,Dose/g,Rattus norvegicus [35],0.0006%
